Screening results: PubChem BioAssay, several laboratories
Compounds with a hit are over-represented: about 3.8% of the library has one in this group of screens.
T cell modulator: modulates CD8 T cell binding to vesicles | 0.068% of 330,000 active | AID 2052 | response (vesicle binding), % at 7 µM | 2C CD8+ T cell-vesicle binding, flow cytometry; stronger effect = lower value;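 active means response, share of CD8 T cells binding vesicles, and their 90th percentile fluorescence all below set limits, cut at about 80% in these data, passing the limit was not always enough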;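 further: values below 100% mean blocked vesicle binding to the CD8+ T cells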
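Material: 2C TCR transgenic mouse naive CD8+ T cells, MACS-purified. Also added: QL9-charged Drosophila Ld/ICAM-1/B7-1 vesicles. Timing: binding 1.5 h at 37 °C. Measured by: high-throughput flow cytometry with anti-B7-1 and anti-CD8 staining. Read-out: percent CD8+ FL2 mean versus row control. Controls: Unloaded micro-vesicles (low), QL9 vesicles with 0.7% DMSO (high).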
Exocytosis inh: lytic granule exocytosis inhibition. 0.66% of 360,000 active. inhibition, % at 10 µM. TALL-104 LAMP-1 surface exposure, flow cytometry; cells stimulated with thapsigargin and PMA;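 active means inhibition above about 55%, limit read from the data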
V-ATPase pHluor: regulators of yeast V-ATPase proton transport | S. cerevisiae, pHLuorin cytosolic pH fluorescence | 0.37% of 350,000 active | response, % at 10 µM | AID 504577; in the data active means response mostly above about 7.3%, no sharp cut-off; inactive means mostly below about 5.4%; further: actives read high
MPTP inh: inhibitors of mitochondrial permeability transition pore | inhibition, % at 10 µM | 1.4% of 360,000 active | isolated mouse mitochondria, Ca2+ swelling absorbance, 30 min;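 active means inhibition of 50% or more, scaled per plate between neutral and stimulator controls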;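 further: 0% = DMSO wells given calcium and 100% = 1 mM EGTA wells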
rCAG binder: binds r(CAG) RNA repeats; r(CAG) RNA repeat, TO-PRO-1 dye displacement fluorescence; inhibition, % at 3 µM; 1.3% of 370,000 active;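 active means inhibition above the plate cutoff, the mean of all test compounds on that plate plus 3 SD, cut at about 35% in these data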;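 further: 0% = DMSO alone and 100% = 100 µM mitoxantrone as full dye displacement; higher means more dye released from RNA so lower well fluorescence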
Beta2AR agonist: human beta-2 adrenergic receptor agonism by FAP | P07550 | Am2.2-beta2AR cells, FAP receptor internalization, flow cytometry | response, % (no concentration beside the values) | 0.43% of 340,000 active | AID 504454;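 active means response above a set limit, near 3 SD of response in nonfluorescent compounds, cut at about 42% in these data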
Target sequence (P07550 whole entry, looked up): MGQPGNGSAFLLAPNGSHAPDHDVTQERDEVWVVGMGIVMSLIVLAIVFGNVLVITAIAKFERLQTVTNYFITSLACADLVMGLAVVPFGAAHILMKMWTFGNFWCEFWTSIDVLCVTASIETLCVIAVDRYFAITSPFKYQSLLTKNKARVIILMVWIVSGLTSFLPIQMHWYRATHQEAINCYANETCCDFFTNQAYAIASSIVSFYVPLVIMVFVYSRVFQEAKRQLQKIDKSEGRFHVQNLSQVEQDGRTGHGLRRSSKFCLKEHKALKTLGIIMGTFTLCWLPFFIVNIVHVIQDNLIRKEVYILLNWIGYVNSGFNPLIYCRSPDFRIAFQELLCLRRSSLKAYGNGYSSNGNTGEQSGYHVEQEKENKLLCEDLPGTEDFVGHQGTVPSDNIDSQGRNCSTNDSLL
Exocytosis CP01: lytic granule exocytosis inhibition. AID 651954. TALL-104 cells, LAMP-1 externalization, flow cytometry; stimulated with PMA plus thapsigargin. inhibition, % at 10 µM. 11% of 1,500 active. shares compounds with Exocytosis inh; in the data active means inhibition above about 60%;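 further: 0% = stimulated vehicle wells and 100% = unstimulated wells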
Active calls of the source: *; · = no result given.

SMILES	T cell modulator	Exocytosis inh	V-ATPase pHluor	MPTP inh	rCAG binder	Beta2AR agonist	Exocytosis CP01
Cc1cc(C)c2nc(Nc3nc(-c4ccccc4)cc(=O)[nH]3)nc(C)c2c1	82	-3	-2	2	13	11	·
Cc1ccccc1OCC(=O)Nc1ccc(C(N)=O)cc1	438	-2	-1	2	0	-2	·
COc1ccc(OC)c(N(CC(=O)NCCSCc2ccco2)S(=O)(=O)c2ccccc2)c1	215	85*	2	-1	-1	4	-13
Cc1cccn2c(=O)c3cc(C(=O)NC4CCCCC4)c(=N)n(Cc4ccccc4)c3nc12	587	-14	4	4	5	32	·
NC(=O)c1cnccc1C=Cc1ccccc1	·	64*	-1	0	2	-2	-12
CCCCNC(=O)C1CCCN1C(=O)Nc1cccc(C)c1 (stereo not drawn)	·	·	·	·	2	·	·
O=C(Nc1cccc(Cl)c1N1CCCC1)c1ccco1	135	74*	2	0	2	-5	-14
N#Cc1c(C(F)(F)F)cc(-c2cccs2)nc1SCC(=O)O	787	0	2	1	6	24	·
COc1cccc(OC)c1OCCCN1CCC(Cc2ccccc2)CC1	282	68*	-2	43	-7	-4	-12
CC(=O)N(Cc1ccccc1)c1nccs1	·	·	·	·	2	·	·
O=C1CC2(CCCCCC2)Oc2ccccc21	·	63*	-2	0	2	-1	-14
O=C(Nc1ccccc1Cl)c1sccc1-c1ccccc1	591	81*	3	0	-2	-11	-5
COC(=O)[C@]12C[C@H](CC(=O)NCCc3ccccc3OC)C(=O)N(CCC3=CCCCC3)C1=C[C@H](C(C)C)O[C@@H]2C1CC1	·	·	·	·	2	·	·
CCc1ccc(/C=C2/Sc3ccccc3N(CC(=O)NCCCN3CCOCC3)C2=O)cc1	255	66*	-1	1	-5	28	63*
O=C(Cc1ccccc1)N/N=C/c1cc(Br)cc(Br)c1O	235	-2	4	3	11	12	·
OC(CNCC(c1ccc(Cl)cc1Cl)c1c[nH]c2ccccc12)c1ccccc1 (stereo not drawn)	323	100*	5	11	0	23	88*
COc1cccc(-c2cnc3c(NC(C)=O)cc(-c4ccsc4)cn23)c1	·	77*	·	2	10	·	91*
O=S(=O)(CC1NCc2cc(F)ccc21)NCc1ccccc1 (stereo not drawn)	·	·	·	·	4	·	·
Cc1oc2c(c(C)cc3oc(=O)c(CC(=O)N[C@H](C(=O)O)C(C)C)c(C)c32)c1C	136	9	1	0	22	4	·
C=C(C)c1cccc(C(C)(C)NC(=O)Nc2ccc(OC)cc2)c1	284	-17	-2	7	-2	-3	·
O=C(O)c1cc(S(=O)(=O)Nc2ccccc2C(=O)O)ccc1O	235	1	-2	0	10	-1	·
CCN1CCCCC(NC(C)=O)C1=O (stereo not drawn)	·	·	·	·	3	·	·
COc1ccc(CCN2CCCC(CN(C)C(=O)c3ccoc3)C2)cc1 (stereo not drawn)	301	0	-1	0	-2	0	·
Fc1ccc(-c2csc(NC(=S)Nc3ccccc3)n2)cc1	238	-16	4	4	21	-5	·
O=C(O)c1ccc(N2C(=O)CC(N3CCC(c4nc5ccccc5[nH]4)CC3)C2=O)cc1 (stereo not drawn)	141	-1	1	0	2	-7	·
SMILES	T cell modulator	Exocytosis inh	V-ATPase pHluor	MPTP inh	rCAG binder	Beta2AR agonist	Exocytosis CP01
CCCCN(C)c1c2c(nc3ncnn13)CCCC2	·	·	·	·	1	·	·
O=C(NCCc1ccccc1)OCc1cn(Cc2ccccc2C(F)(F)F)nn1	·	·	·	·	-2	·	·
OCC1(CCc2ccccc2)CCN(C/C=C/c2ccccc2)CC1	418	57*	3	2	-6	-8	-12
Brc1ccc2nc(-c3ccc(CN4CCC5(CC4)CNc4ccccc45)cc3)c(-c3ccccc3)nc2c1	·	·	·	·	12	·	·
c1ccc2c(N3CCCC3)nc(-c3ccncc3)nc2c1	166	60*	-1	-9	0	-7	-2
Clc1ccc(-c2noc3c2-c2nc(Cc4cccc5ccccc45)sc2CC3)cc1	605	74*	-1	1	4	2	-13
O=C1C=CC(=O)N1N(c1ccccc1)c1ccccc1	133	78*	0	1	1	0	104*
C=CCN(CC=C)C[C@@H]1CSCCS(=O)(=O)N1	·	·	·	·	3	·	·
CC(C)CC(NC(=O)OCc1ccccc1)C(=O)NCC(=O)NCC(=O)OCc1ccccc1 (stereo not drawn)	·	·	·	·	-2	·	·
COc1ccc2c(c1)[C@@]1(OCCC=C[C@H]1C)C(=O)N2Cc1ccccc1C(F)(F)F	·	·	·	·	-3	·	·
CCOC(=O)/C(=C/C=C1\Sc2cc(C)c(C)cc2N1CC)C(C)=O	·	6	0	-3	-41	-76	·
CCN(c1ccccc1)S(=O)(=O)c1ccc(Cl)c(NC(=O)Nc2ccc(Cl)cc2C#N)c1	206	11	2	3	5	-2	·
CCN(CC)C(=S)Nc1ccc(OC(F)F)cc1	182	1	1	1	2	1	·
COc1cc(/C=N/n2c(-c3ccccc3)n[nH]c2=S)ccc1O	210	-1	-4	1	-4	11	·
Oc1c(CN2CCOCC2)ccc2ccccc12	·	86*	1	0	6	14	-12
COc1ccccc1CCC(=O)NCCCn1ccc2ccccc21	374	72*	-3	1	4	0	-13
COC(=O)C1CCN(CCCOc2ccc(CN3CCN(c4ccc([N+](=O)[O-])cc4)CC3)cc2)CC1	342	84*	1	4	-7	10	-10
Cc1ccc(C(=O)CCS(=O)(=O)c2ccc(Br)cc2)cc1	240	33	-4	0	-3	14	·
CCCn1c(C(O)c2cccc(OC)c2)nc2ccccc21 (stereo not drawn)	·	73*	-2	1	-5	1	-13
C/C(=N\NC(=S)NC1CCCCC1)c1cccc(Br)c1	162	-8	2	3	4	-17	·
COC(=O)C1CN(C2CCCC2)CCS(=O)(=O)N1Cc1cn(Cc2ccccc2)nn1 (stereo not drawn)	·	·	·	·	2	·	·
O=C(NCc1ccccc1Cl)c1cc(C(=O)C2CC2)c[nH]1	276	61*	3	1	-6	3	-13
C[C@@H]1CN([C@@H](C)CO)C(=O)c2cc(NS(C)(=O)=O)ccc2O[C@@H]1CN(C)Cc1ccc(C(F)(F)F)cc1	·	62*	4	-2	-1	-16	-15
